# Source: PubChem BioAssay (several laboratories)
# An excerpt weighted towards active compounds, which were near 1.8% of everything screened.
# CCR6 antagonist: CCR6 (human) receptor antagonism; AID 493098; inhibition, % at 20 µM; CHO-K1 CCR6 PathHunter beta-arrestin, luminescence, CCL20-stimulated; 340,000 compounds, 0.49% hits;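 active = compounds whose inhibition of the agonist-driven luminescence signal at 20 µM reaches about 50%, limit read from the data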;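 also: cells stimulated with CCL20 at 14 nM final; plate controls were DMSO with CCL20 for no effect and DMSO without agonist for full effect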
# CXCR6 block: inhibitors of human CXCR6 receptor; inhibition, % at 20 µM; O00574; AID 602244; 360,000 compounds, 0.36% hits; CHO-K1 PathHunter CXCR6 beta-arrestin, luminescence; in the data active = inhibition above about 34%, passing the limit was not always enough;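 also: antagonist mode with CXCL16 agonist at 10 nM final; 0% = 10 nM CXCL16 with DMSO and 100% = unstimulated wells without agonist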
# Target sequence (O00574 whole entry, looked up): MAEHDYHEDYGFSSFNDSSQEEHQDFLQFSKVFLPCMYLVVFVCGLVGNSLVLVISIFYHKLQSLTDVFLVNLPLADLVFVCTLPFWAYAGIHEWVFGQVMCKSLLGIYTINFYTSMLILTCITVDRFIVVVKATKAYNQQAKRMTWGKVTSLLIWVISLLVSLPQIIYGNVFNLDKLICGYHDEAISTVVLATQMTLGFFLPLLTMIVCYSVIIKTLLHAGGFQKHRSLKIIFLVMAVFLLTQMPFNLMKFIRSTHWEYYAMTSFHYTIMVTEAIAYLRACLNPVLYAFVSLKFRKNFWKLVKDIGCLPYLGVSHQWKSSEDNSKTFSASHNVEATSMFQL
# EBI2 antag: antagonists of human EBI2 receptor; 360,000 compounds, 0.81% hits; EBI2 beta-arrestin recruitment, luminescence, 7a,25-OHC stimulated; P32249; inhibition, % at 5 µM; in the data active = inhibition above about 38%;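 also: enzyme fragment complementation signal reports receptor beta-arrestin coupling in cells; 0% = agonist plus DMSO wells and 100% = wells without agonist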
# B2AR ag: human beta-2 adrenergic receptor agonism by FAP; response, % (no concentration beside the values); Am2.2-beta2AR cells, FAP receptor internalization, flow cytometry; 340,000 compounds, 0.43% hits; AID 504454;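 active = response above a set limit, near 3 SD of response in nonfluorescent compounds, cut at about 42% in these data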
# APJ ag: APJ receptor agonism | activation, % at 20 µM | AID 2520 | 330,000 compounds, 0.11% hits | CHO-K1 APJ PathHunter beta-arrestin, luminescence; 0% DMSO wells, 100% apelin;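 active = activation more than six SD over the plate average, tested at 20 µM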;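 also: 0% = DMSO alone and 100% = apelin-13 at 10 nM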
#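 Material: engineered CHO-K1 APJ arrestin reporter cells; amount: 1000 CHO-K1 reporter cells seeded per well; incubation: compound stimulation 90 min at 25 °C, detection 60 min; signal: luminescent beta-gal fragment complementation, chemiluminescent substrate; read-out basis: APJ agonist activity; controls: DMSO-only wells as negative, 10 nM Apelin-13 as positive control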
# APJ antagonist: blocks the human apelin receptor APJ; CHO-K1 APJ beta-arrestin complementation, luminescence; inhibition, % at 20 µM; 330,000 compounds, 0.32% hits; P35414;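 active = inhibition above about 40% at 20 µM, limit read from the data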;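 also: cells challenged with 10 nM apelin-13 agonist together with compound; plate controls were apelin-13 plus DMSO wells for no effect and DMSO wells lacking apelin-13 for full effect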
# B2AR ag CP1: human beta-2 adrenergic receptor agonism, cherry pick; shares compounds with B2AR ag; Am2.2-beta2AR cells, FAP surface receptor, flow cytometry; active compounds read low; percent response (surface receptor), % at 10 µM; 1,100 compounds, 25% hits; AID 540358;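 active = surface receptor percent response at or below 58%, roughly 3 SD from nonfluorescent compounds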
# B2AR FAP counter: fluorescence artifact in beta-2AR agonist FAP counterscreen | calls only at 10 µM | AID 588765 | Am2.2 cells, FAP fluorogen flow cytometry; active compounds read low | shares compounds with B2AR ag | 1,100 tested, under 10 active;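 active = percent response below a set limit in fluorescence channel 1 and below 50% in channel 8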
# An asterisk follows results filed as active; i = inactive; . = not tested or not shown; ! = not confirmed by another sample.
SMILES,CCR6 antagonist,CXCR6 block,EBI2 antag,B2AR ag,APJ ag,APJ antagonist,B2AR ag CP1,B2AR FAP counter
COc1cc(CNCCO)cc(Cl)c1OCc1ccccc1Cl,9,-9,-8,48*,-2,-2,99,i
Cc1ccc(NC(=O)CSc2ncc3ccccn23)cc1C,27,6,-11,-1,-2,13,.,.
CC1(C(=O)NS(=O)(=O)c2ccc(Cl)s2)CCN1C(=O)C1CCCCC1 (centres undefined),.,-4,10,.,.,.,.,.
Cc1cc(S(=O)(=O)N2CCCC2)ccc1OCC(=O)Nc1ccc(C(N)=O)cc1,4,2,-7,2,2,-48,113,i
COc1ccc(-c2sc3cc4c(cc3c2C#Cc2cncn2C)OCO4)cc1,-14,-2,3,56*,0,-6,90,i
Cc1ccc(-c2csc3ncnc(Sc4nnc(CN5CCCCCC5=O)o4)c23)cc1,28,20,20,42*,-2,9,87,i
Cc1ccc(-c2cc(-c3ccccc3)c(C#N)c(Br)n2)cc1,4,-9,11,-22,-2,10,.,.
O=C(COC(=O)c1ccc(F)cc1)NC1CC1,-1,-2,-11,-5,-5,-19,.,.
CCCN1CCC(C(=O)NC(c2ccc(Cl)cc2)c2ccsc2)CC1 (centres undefined),.,6,-3,.,.,.,.,.
Nc1nc(SCc2ccccc2)sc1C(=O)N1CCCCC1,.,4,21,.,.,.,.,.
O=c1[nH]c(C2CCN(S(=O)(=O)Cc3ccccc3)CC2)nc2c1nnn2Cc1ccccc1,12,4,-11,9,1,4,.,.
CCCOc1ccc(C2C(=O)N(C3CCCCC3)CC(=O)N2CCCOCC)cc1OC (centres undefined),-4,-6,-5,1,-6,-4,.,.
COC(=O)CSc1nc(N)c(C#N)c(-c2ccc(O)cc2)c1C#N,22,-6,-1,67*,-2,-15,76,i
O=C(COc1ccccc1)NNC(=O)c1cc2ccccc2o1,-9,2,1,4,3,8,.,.
COc1cc(OC)c(C(=O)Nc2cccc3ccccc23)cc1OC,15,-16,12,1,-3,9,.,.
C=C1CCN(C(CC(C)C)C(=O)OC)S(=O)(=O)c2ccccc21 (centres undefined),13,8,4,-1,-6,0,.,.
CCOC(=O)c1sc(NC(=O)CN2C(=O)NC3(CC(C)CC(C)(C)C3)C2=O)c(C(=O)OCC)c1C (centres undefined),10,8,1,5,-1,4,.,.
Cc1ccc(NC(=S)NNC(=S)Nc2ccc(C)cc2)cc1,34,13,28,4,.,.,.,.
CCCc1nc2cc(C)c(Br)c(C)n2c1Cc1ccc(OC)cc1C,.,2,3,.,.,.,.,.
COc1ccc(S(=O)(=O)N(C)CC(=O)N2CCN(c3ccc(F)cc3)CC2)cc1OC,3,-13,-8,2,-4,-8,5.1*!,i
Cc1ccc(C(=O)c2coc3c2C(=O)C(=O)c2ccccc2-3)cc1,-15,13,-9,14,4,-13,.,.
Cn1nnnc1Sc1ncnc2scc(-c3ccc(Cl)cc3)c12,15,4,17,85*,-3,-7,6.3*,i
CCC1CCCCN1C(=O)COc1ccc2c(c1)OCO2 (centres undefined),10,5,-9,-4,-5,6,.,.
COc1ccc(OCC(O)CNC(=O)c2ccc(OC)cc2)cc1 (centres undefined),12,4,21,-1,-1,9,.,.
CC1=CC(=O)Nc2ncccc2O1,.,6,-10,.,.,.,.,.
SMILES,CCR6 antagonist,CXCR6 block,EBI2 antag,B2AR ag,APJ ag,APJ antagonist,B2AR ag CP1,B2AR FAP counter
O=C1NCN(c2ccccc2)C12CCN(CCCC(c1ccc(F)cc1)c1ccc(F)cc1)CC2,40,11,1,49*,2,35,82,i
C=CCc1ccc(OCCOc2ccc(/C=N/n3cnnc3)cc2OCC)c(OC)c1,-3,-2,-8,57*,2,-15,33*,i
Cc1cc(C)cc(C(=O)NC(CC(N)=O)c2ccc(N3CCN(c4ccccn4)CC3)c([N+](=O)[O-])c2)c1 (centres undefined),12,-11,-13,68*,4,-2,18*,i
CCCN(CCC)C(=O)c1ccc2nc(-c3ccc(OC)c(OC)c3)c(-c3ccc(OC)c(OC)c3)nc2c1,16,8,-5,43*,-1,1,123,i
COc1cccc(C(=O)N2CCN(C(=O)Cc3ccccc3)CC2)c1,-4,-7,-7,-4,-2,-3,.,.
O=C(Nc1ccc(Nc2ccccc2)cc1)c1ccc(Cl)c([N+](=O)[O-])c1,22,9,5,33,0,4,.,.
CN(C)c1ccc(C(=O)OCC(=O)Nc2ccc(S(N)(=O)=O)cc2)cc1,13,12,0,47*,-1,8,83,i
Cn1cccc1C(C#N)(CC#N)c1cccc(F)c1C#N (centres undefined),7,4,1,1,0,19,.,.
Cc1ccc(-n2ncc(C(=O)Nc3cc(Cl)ccc3Cl)c2C2CCNCC2)cc1,5,4,-3,27,-3,2,.,.
CC(CCc1ccc(O)cc1)NCCc1ccc(O)c(O)c1 (centres undefined),47,9,4,2,-2,7,86,i
COc1ccc(CN2CC[C@H]3C=CC[C@@H](C(=O)Nc4ccc(Cl)c(C(F)(F)F)c4)[C@H]3C2=O)cc1OC,16,13,19,10,4,18,.,.
Nn1c(SCc2cn3ccccc3n2)nnc1-c1ccncc1,9,8,0,45*,-2,9,105,i
CC(/C=C/c1ccccc1)=N\NC(N)=S,16,8,-10,-6,-5,2,91,i
O=C(/C=C/c1ccc(OCCCF)cc1)Nc1ccnc(-c2cccnc2)n1,-13,-12,-17,2,2,-16,.,.
Cc1cc(C)nc(NCCO)n1,-3,-2,4,1,0,-10,.,.
COc1ccc(-c2csc(C(C#N)=C(O)CSc3nccn3C)n2)cc1OC,10,-1,-1,6,.,.,.,.
O=[N+]([O-])c1ccc(NCCCc2ccccc2)cc1,.,-5,17,.,.,.,.,.
